This note sets out measurements from ChEMBL document CHEMBL4513216, “Probing the Open Global Health Chemical Diversity Library for Multistage-Active Starting Points for Next-Generation Antimalarials” (ACS Infect Dis, 2020).

Molecules are shown by their SMILES.

The data set is described as follows: Toxicity liver stage against HepG2, at 10uM. It is filed as cell-based. Also noted: test concentration 10 uM, cell line HepG2-A16-CD81EGFP. As to conditions: human, HepG2-A16-CD81EGFP cells; read-out: INHIBITION
The essentials:
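Uninfected HepG2-A16-CD81EGFP cells, 3 × 10^3 per well, 1536-well, plated on prespotted compound at 10 μM final, parasite-free screening media added to match infected plates; puromycin 10 μM positive, DMSO 0.5% negative; run in parallel with 48 h PbLuc assay at 37 °C, 5% CO2; viability by CellTiter-Glo luminescence, normalized to controls.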
Regarding `COc1ccc(C2CCN(CCCC#N)CC2)cc1`, the cytotoxicity at 10 µM is -9.89%.

Consider `Cc1c2ncn(CC(=O)NC(C)C)c(=O)c2nn1C`, for which the cytotoxicity at 10 µM is -5.26%.

Regarding `CSCC[C@H](NC(=O)CCn1ccc2c(Cl)cccc21)C(=O)O`, the cytotoxicity at 10 µM is 2.42%.

As for `CN(C)CCCNC(=O)C1CC(=O)N(c2n[nH]c3cccc(F)c23)C1` (stereo not given), the cytotoxicity at 10 µM was -5.92%.

For `COc1ccc(OC)c(C2CCN(C3CCOCC3)C2)c1` (stereo not given), the cytotoxicity at 10 µM is -6.28%.

As to `c1csc(CN2CCOCC3(CCN(C4CCOCC4)C3)C2)c1` (stereo not given), the cytotoxicity at 10 µM is -0.608%.

`COc1ccc(CN(C)c2nc3c(cnn3C)c(=O)[nH]2)c(OC)c1`: the cytotoxicity at 10 µM came to 58.9%.

On to `Cc1cccc(N2CC[C@H]3CO[C@H](CN(C)Cc4ccco4)[C@H]3C2)n1`, for which the cytotoxicity at 10 µM came out at 13.3%.

As for `CC(=O)Nc1ccc(OCc2noc(C(=O)N3CCCCC3)n2)cc1`, the cytotoxicity at 10 µM is -3.68%.

Take `O=C(C1CCCC1)N1CC[C@]2(O)CCN(Cc3ncccn3)C[C@@H]2C1`: the cytotoxicity at 10 µM amounted to 9.04%.

Consider `Cn1ccnc1CN1CCC(c2ccnc(-c3cccc(O)c3)c2)C1` (stereo not given), for which the cytotoxicity at 10 µM was determined as 6.52%.

As for `COc1ccc(C)cc1-n1cnnc1C1CC(=O)N(C)C1` (stereo not given), the cytotoxicity at 10 µM was -9.25%.

Take `O=C(CN1CCOC(Cn2cccn2)C1)NC1CCN(C2CC2)CC1` (stereo not given): the cytotoxicity at 10 µM turned out to be 1.1%.

Take `Cc1nc(CN2CCCC(NCCCc3ccccc3)C2)no1` (stereo not given): the cytotoxicity at 10 µM was -3.9%.

With `CN1CCC/C1=N\S(=O)(=O)c1ccc(NC(=O)c2cccs2)cc1`, the cytotoxicity at 10 µM was -3.34%.

For `Cc1cc(N2CCC(NCCOc3ccccc3)CC2)nc(C)n1`, the cytotoxicity at 10 µM was -6.11%.

Consider `CCc1c(C)nc(C)nc1N1C[C@@H](CN(C)CCN(C)C)[C@@H](CO)C1`, for which the cytotoxicity at 10 µM was -2.07%.

As to `O=S(=O)(c1ccccc1)N1CCCC(Cn2cncn2)C1` (stereo not given), the cytotoxicity at 10 µM is -4.28%.

As to `O=C(CC1CCCC1)N1CCC(c2noc(-c3ccccn3)n2)CC1`, the cytotoxicity at 10 µM came to 5.05%.

Regarding `COc1cc(CCC(=O)NC(C)C(=O)O)ccc1OCC(F)(F)F` (stereo not given), the cytotoxicity at 10 µM is -2.15%.

Turning to `CCOc1ccc(C2CC(=O)Nc3c2c(=O)nc2sccn32)cc1` (stereo not given), the cytotoxicity at 10 µM was -12.7%.

`CC(NCc1cc(F)ccc1F)c1ccc(OCC(=O)NC2CC2)cc1` (stereo not given): the cytotoxicity at 10 µM is -13.2%.

Regarding `COCCNC(=O)CN1CC=C(n2c(C)nc(=O)c3ccccc32)CC1`, the cytotoxicity at 10 µM is -5.45%.

Consider `Cc1cnn(CCCNC2Cc3ccccc3C2)c1`, for which the cytotoxicity at 10 µM was 3.34%.

With `Cc1cccc(C(=O)N2CC[C@]3(C[C@H](OCc4ccccn4)CO3)C2)c1`, the cytotoxicity at 10 µM was -70.9%.

Turning to `Cc1cc(N2CCCN(C(=O)Cc3cc(F)cc(F)c3)CC2)ccn1`, the cytotoxicity at 10 µM is -6.7%.

For `Cc1cc(N2CCN(Cc3ccsc3)C(CCO)C2)nc(N)n1` (stereo not given), the cytotoxicity at 10 µM is -7.3%.

Consider `CN(C)c1cncc(C2CCCN(c3cnccn3)C2)n1` (stereo not given), for which the cytotoxicity at 10 µM stood at 2.45%.

As to `Cc1noc(C)c1CC(=O)N1CCC(c2ccn3nccc3n2)CC1`, the cytotoxicity at 10 µM is -0.317%.

As for `Cc1ccoc1C(=O)N1C[C@@H]2[C@@H](C1)OCC(=O)N2Cc1cccnc1`, the cytotoxicity at 10 µM worked out at 9.38%.

As for `CC(C)c1cccc(-n2cc(O)c(C(N)=O)n2)c1`, the cytotoxicity at 10 µM was -5.93%.

In the case of `COc1cc2cc(C(=O)NCCC(=O)O)n(C)c2c(OC)c1OC`, the cytotoxicity at 10 µM was found to be 4.76%.

On to `CC(C)(C(=O)NCC(=O)NC1CC1)c1ccccc1F`, for which the cytotoxicity at 10 µM was -4.9%.

`CCc1nnc2n1CCN(C(=O)Cc1csc(-c3ccco3)n1)C2`: the cytotoxicity at 10 µM is -8.7%.

For the compound `Cc1cccnc1[C@]1(O)CC[C@H]2CN(Cc3cccc(Cl)c3Cl)C[C@H]21`, the cytotoxicity at 10 µM is -5.86%.

Consider `CCNc1ncc(C(=O)NCc2ccc(F)c(C(F)(F)F)c2)cn1`, for which the cytotoxicity at 10 µM was -5.96%.

`CNc1nccc(-c2cnc3sc(C)c(C)n3c2=O)n1`: the cytotoxicity at 10 µM is -2.78%.

Consider `c1cnn(CCNCCCOc2ccc3c(c2)OCO3)c1`, for which the cytotoxicity at 10 µM amounted to 7.61%.

Take `O=C(c1ccc(O)nc1)N1CCN(C(=O)c2ccc(F)c(F)c2)CC1`: the cytotoxicity at 10 µM was -10.3%.

As to `CN1CC2(CCCN(Cc3ccc(Oc4ccccc4)cc3)C2)OC1=O` (stereo not given), the cytotoxicity at 10 µM worked out at 15.8%.

Turning to `Cc1nc(C)n(CCCn2ccnc2-c2cc3n(n2)CCCNC3)n1`, the cytotoxicity at 10 µM was determined as 3.71%.

Consider `O=C(C1CCCc2[nH]ncc21)N1CCCCCC1` (stereo not given), for which the cytotoxicity at 10 µM was 4.65%.

Turning to `CCOC(=O)C1CCN(C(=O)c2cnn(-c3ccccc3F)c2N)CC1`, the cytotoxicity at 10 µM was 4.47%.

For `CC(C)c1ccc(C(N)c2cccs2)cc1` (stereo not given), the cytotoxicity at 10 µM was 15.4%.

As to `CCn1nccc1CNc1[nH]cnc2nc(C)nc1-2`, the cytotoxicity at 10 µM is -12%.

As for `CCOCC1CN(S(=O)(=O)CC)Cc2cnn(CC3CC3)c21` (stereo not given), the cytotoxicity at 10 µM is 9.55%.

Consider `CCOc1ccccc1NC(=O)Nc1cc(N2CCCC2)ncn1`, for which the cytotoxicity at 10 µM is -0.113%.

As to `CC(C)N1CCC(N2CCOC3(CCCC3)C2)C1=O` (stereo not given), the cytotoxicity at 10 µM stood at 1.56%.

With `CC(CCS(C)(=O)=O)NC(=O)NCc1ccc2ccccc2c1` (stereo not given), the cytotoxicity at 10 µM was -137%.

Consider `CCC(Cn1ccc2[nH]c(=O)c(C#N)cc2c1=O)OC` (stereo not given), for which the cytotoxicity at 10 µM is 2.33%.

For the compound `CN(C)CCN1CCOC2(CCN(c3nccs3)CC2)c2ccccc21`, the cytotoxicity at 10 µM is -1.99%.

In the case of `CNC(=O)c1cccnc1N1CCC(Oc2ccc(F)cc2)CC1`, the cytotoxicity at 10 µM came out at 3.41%.

As to `COCC(=O)N[C@H](C)c1onc(-c2ccc(F)cc2)c1C(=O)O`, the cytotoxicity at 10 µM is -8.15%.

With `CC(C)c1noc(CCNC(=O)C2COc3ccccc3C2)n1` (stereo not given), the cytotoxicity at 10 µM is -1.24%.

For the compound `CC(C)Nc1ncnc2c1CCN(C(=O)CC1CCCC1)CC2`, the cytotoxicity at 10 µM is -81.5%.

As for `COCCCNC(=O)Nc1ncc(-c2cccc(OC)c2)n1CCOC`, the cytotoxicity at 10 µM was found to be 18.6%.

In the case of `C=Cc1ccc(C(=O)N2CCCC(Nc3ccc(OC)cc3)C2)cc1` (stereo not given), the cytotoxicity at 10 µM was -12%.

Turning to `Cc1nn2c(N3CCS(=O)(=O)CC3)cc(-c3ccccc3)nc2c1C`, the cytotoxicity at 10 µM is -6.43%.

For the compound `CC(c1nc(-c2cccnc2)no1)N(C)CCCOc1ccccc1` (stereo not given), the cytotoxicity at 10 µM is -2.14%.

As for `Cc1ncncc1C(=O)N1CCCN(Cc2nccn2C(C)C)CC1`, the cytotoxicity at 10 µM worked out at 5.79%.

Consider `O=c1[nH]c(N2CCOCC2)nc2c1CN(Cc1cccnc1)CC2`, for which the cytotoxicity at 10 µM amounted to 12.3%.

Consider `COCCC(=O)N1CCc2c(CNc3ncccn3)cncc2C1`, for which the cytotoxicity at 10 µM was found to be 9.05%.

Take `COc1cc(-c2n[nH]c(CCN)n2)cc(OC)c1OC`: the cytotoxicity at 10 µM was -0.297%.

As to `CC(=O)N1CCN(c2cc(C3CN(C(C)=O)CCO3)nc(C)n2)CC1` (stereo not given), the cytotoxicity at 10 µM is -22.8%.

For `C[C@@H]1C[C@H]2CN(S(=O)(=O)c3ccc(F)cc3)C[C@H]2O1`, the cytotoxicity at 10 µM came out at 3.26%.

For `O=C(c1cn(-c2ccccc2Cl)nn1)N1CCCSCC1`, the cytotoxicity at 10 µM is -4.26%.

For the compound `c1cc(-c2cncnc2)cc(-c2ccn(CC3CCNC3)n2)c1` (stereo not given), the cytotoxicity at 10 µM stood at 5.54%.

As to `COc1c(CNCCNC(=O)c2ccccc2)c(C)nn1C`, the cytotoxicity at 10 µM is -4.74%.

For `CC1=CC(C)(C)N(CN2C(=O)c3ccccc3C2=O)c2ccccc21`, the cytotoxicity at 10 µM was 5.82%.

Regarding `O=C(c1cccnc1)N1C[C@H]2CC[C@@H](C1)N(Cc1ncc[nH]1)C2`, the cytotoxicity at 10 µM was -13.2%.

With `COCCN1CC(C(=O)Nc2ccc3c(c2)CCC(=O)N3C)CC1=O` (stereo not given), the cytotoxicity at 10 µM came to 6.18%.

`O=C(Cn1cc(C2CC2)nn1)N(Cc1ccco1)Cc1cccs1`: the cytotoxicity at 10 µM was -13.3%.

Turning to `CCN1CCC2(CC1)CN(C(=O)c1cccnc1)c1ccc(Cl)cc12`, the cytotoxicity at 10 µM was -111%.

Regarding `CN(Cc1ccc(OC(F)F)cc1)C(=O)CS(=O)(=O)c1ccc(Cl)cc1`, the cytotoxicity at 10 µM is 5.19%.

`NCc1cccc(-c2cccnc2C(=O)NCCCN2CCOCC2)c1`: the cytotoxicity at 10 µM is -8.77%.

As to `CC1CCN(CCCNS(=O)(=O)Cc2ccccc2F)CC1`, the cytotoxicity at 10 µM is -8.79%.

Take `COCCCS(=O)(=O)N1CCN(C(C)(C)CO)CC1`: the cytotoxicity at 10 µM is -6.46%.

Turning to `Fc1ccc(CN[C@@H]2COC[C@H]2c2ccc(F)cc2)cc1`, the cytotoxicity at 10 µM was determined as 2.57%.

Regarding `Cc1noc(CCCC(=O)NC(C)c2nnc3n2CCC3)n1` (stereo not given), the cytotoxicity at 10 µM came to 0.259%.

`CN(CC1CCCCC1)C(=O)c1cn(C)nc1-c1cccnc1`: the cytotoxicity at 10 µM was 2.2%.

For the compound `COCCO[C@H]1CCN(C(=O)NC2CC2)[C@H]1Cc1cnn(C)c1`, the cytotoxicity at 10 µM worked out at 8.36%.

`Cc1cc(C)cc(-c2cccc(CC3(C(=O)O)CCOCC3)c2)c1`: the cytotoxicity at 10 µM was -4.04%.

As to `COc1cccc(CC(=O)NC2CCCc3cn[nH]c32)c1` (stereo not given), the cytotoxicity at 10 µM came out at 12.5%.

Take `Cc1cc(C)n(CC(C)CNC(=O)CCc2ccco2)n1` (stereo not given): the cytotoxicity at 10 µM was -1.05%.

Take `Cc1occc1C(=O)NCC(=O)NCCOc1ccc2c(c1)CCC2`: the cytotoxicity at 10 µM was -2.83%.

With `COCC(=O)N1CCCC1c1cccc(Cc2ccccc2F)n1` (stereo not given), the cytotoxicity at 10 µM is -37.7%.

In the case of `O=C(c1cc(-c2ccco2)nc2c(Cl)cccc12)N1C[C@H]2CNC[C@H]2C1`, the cytotoxicity at 10 µM was -4.23%.

As for `CC(C)OCCNC1(c2ccc(Cl)cc2)CCOCC1`, the cytotoxicity at 10 µM was 5.5%.

As for `Cc1ccc(C(=O)N2CCC3(CCCC3)CC2)c(=O)[nH]1`, the cytotoxicity at 10 µM came out at 2.24%.

Turning to `Cc1cc(C(=O)NCC2OCCc3cn(CC4CC4)nc32)c(C)[nH]1` (stereo not given), the cytotoxicity at 10 µM came out at 3.42%.

In the case of `O=C(CCNC(=O)C1CCCC1)NCc1cccnc1-n1cncn1`, the cytotoxicity at 10 µM is -3.39%.

Turning to `Cc1nc(CO[C@@H]2CN(Cc3ccsc3)[C@@H]3COC[C@@H]32)cs1`, the cytotoxicity at 10 µM was determined as 3.04%.

Take `Cc1cc(C)nc(N2CCC(c3c(C(N)=O)sc4ccccc34)C2)n1` (stereo not given): the cytotoxicity at 10 µM was found to be 8.78%.

As to `CC1CN(CC(=O)NC(=O)NCc2cccs2)CCN1CC(F)(F)F` (stereo not given), the cytotoxicity at 10 µM was -0.402%.

With `CSc1ccsc1C(=O)NS(=O)(=O)c1cnn(C)c1`, the cytotoxicity at 10 µM was -5.35%.
